AI-2 QS mod – modulates the Vibrio harveyi AI-2 quorum sensing system. Vibrio harveyi JMH597 AI-2 luminescence/OD600 ratio, 9 h; hits give low values; strain lacks LuxN and CqsS sensors; 0 = neutral-control median. activity change, % at 7.5 µM. AID 2094. 300,000 tested, 0.4% active; in the data active = activity change below about -75%, passing the limit was not always enough;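 also: luminescence divided by OD600 gain over 9 h not by final OD600 alone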
HIF act – HIF pathway transcriptional activation; U2OS HRE-luciferase reporter, luminescence; normalized: DMSO 0%, desferrioxamine 100%; activation, % at 7.5 µM (by protocol); 300,000 tested, 0.32% active; AID 1910;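 active = mean activation of at least 10% of the iron chelator positive control signal, with at least half of replicates also reaching 10%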
ARNT TACC3 PPI – disrupts binding between human ARNT and TACC3. Q9Y6A5. AlphaScreen His-ARNT PAS-B/GST-TACC3 binding, luminescence; TACC3 fragment carries E629A point mutation. inhibition, % at 9.99 µM. 390,000 tested, 0.66% active. AID 623870;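 active = mean inhibition of replicates at least 50% and at least half of replicates each reaching 50%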
T cruzi repl – T. cruzi replication inhibition; 300,000 tested, 1.4% active; T. cruzi beta-gal in NIH3T3, luminescence, 90 h; AID 1885; inhibition, % (test concentration not listed);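 active = mean inhibition across valid replicates above about 55%, limit read from the data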;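 also: signal also drops with host cell toxicity which is not excluded here; higher percent means less beta-gal luminescence so fewer parasites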
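Assay system: NIH/3T3 fibroblasts plus reporter T. cruzi. Amount: NIH/3T3 cells, 5,000 per well. Buffer or medium: DMEM, 2% fetal bovine serum. Doses: compound pinned at 50 nL/well, DMSO. Schedule: ≥90 h infection period, 3 h prior cell attachment. Signal: luminescent β-galactosidase signal after 60 min lysis. Read-out: parasite load inhibition, %.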
Of the large screens only hits and unclear results are named; the others gave an inactive call. Shown are actives, neighbours in structure and some others; about 2% of the full set was active somewhere.

Cc1ccc(-c2csc3nc4c5ccccc5c(NCCCN(C)C)nn4c(=O)c23)cc1	ARNT TACC3 PPI 67
C[C@H]1CN([C@@H](C)CO)S(=O)(=O)c2ccc(C#CCN(C)C)cc2O[C@@H]1CN(C)C(=O)Nc1ccccc1F	none (no result: AI-2 QS mod, HIF act, T cruzi repl)
C[C@H](CO)N1C[C@H](C)[C@@H](CN(C)Cc2cccc(F)c2)OCc2ccccc2-c2ccccc2C1=O	none (no result: AI-2 QS mod, HIF act, T cruzi repl)
N/C(=N\OC(=O)Cc1cccs1)c1ccccc1	HIF act active (no result: ARNT TACC3 PPI)
COc1ccc(-n2nc(C)c3sc(C)nc3c2=O)cc1	none
CCNC(=O)C[C@H]1CC[C@@H](NS(=O)(=O)c2ccc(C)cc2)[C@@H](CO)O1	none (no result: AI-2 QS mod, HIF act, T cruzi repl)
O=C(CSc1nc2ccccc2c(=O)n1CCCN1CCOCC1)Nc1ccc(F)c(Cl)c1	none (no result: AI-2 QS mod, HIF act, T cruzi repl)
CCCCN1/C(=C/c2cccc[n+]2C)Sc2cc(NC(C)=O)ccc21	none
Cc1noc(C)c1NC(=O)Nc1ccc2c(c1)CC(=O)N([C@@H](C)CO)C[C@@H](C)[C@@H](CN(C)S(=O)(=O)c1ccc(F)cc1)O2	none (no result: AI-2 QS mod, HIF act, T cruzi repl)
COc1ccc(NC(=O)c2cccc(N3C(=O)NC4CC3(C)Oc3ccccc34)c2)cc1 (centres undefined)	none
CC1(C)OC2OC(C(=O)N/N=C/c3cc(Br)ccc3O)C3OC(C)(C)OC3C2O1 (centres undefined)	ARNT TACC3 PPI 60
O=C(CCl)Nc1cccc(Oc2cnccn2)c1	none
COc1ccc(C2CC(c3ccccc3)=NN2C(=O)COC(=O)c2nc3nc(C)cc(C)n3n2)cc1 (centres undefined)	T cruzi repl 70
O=C(CCl)N(Cc1ccccc1)c1ccccc1	none
COc1cccc(CNC(=O)C[C@H]2CC[C@H](NC(=O)C3CCC3)[C@@H](CO)O2)c1	none (no result: AI-2 QS mod, HIF act, T cruzi repl)
COc1ccccc1Cn1c(/C=C/c2ccccc2)nc2ccccc21	none
Cc1ccc(SCCNC(=S)Nc2ccc(C)cc2C)cc1	T cruzi repl 58 (no result: ARNT TACC3 PPI)
C(=N\Nc1nncc2ccccc12)/c1ccccn1	none (no result: ARNT TACC3 PPI)
Cc1ccc2c(c1)C1NC(=S)NC(C)(O2)C1C(=O)Nc1ccc(Cl)cc1 (centres undefined)	HIF act 51
c1ccc(-c2nc3ccccc3nc2-c2ccccn2)nc1	none
CC1=C(n2nnc([N+](=O)[O-])n2)C(c2cccnc2)C(C#N)=C(N)O1 (centres undefined)	T cruzi repl 57
CCOc1ccc(C(NC(=O)c2ccco2)c2ccc(OC)c(OC)c2)cc1 (centres undefined)	none
COc1cc([N+](=O)[O-])cc(/C=N/NC(=O)c2cc(C)nc3ccccc23)c1O	ARNT TACC3 PPI 64
CC(=O)NC(c1ccc(C)cc1)c1cc([N+](=O)[O-])c2cccnc2c1O (centres undefined)	AI-2 QS mod inconclusive, T cruzi repl 55 (no result: ARNT TACC3 PPI)
C[C@H]1CN([C@@H](C)CO)S(=O)(=O)c2ccc(-c3cccc(F)c3)cc2O[C@H]1CN(C)S(C)(=O)=O	none (no result: AI-2 QS mod, HIF act, T cruzi repl)
O=C(COc1ccc(F)cc1)N/N=C/c1cccc2cccnc12	ARNT TACC3 PPI 95
Cc1cc(/C=C2/NC(=O)N(Cc3ccccc3F)C2=O)c(C)n1C(C)C	T cruzi repl 57
O=C(Nc1cc(Sc2nc3ccccc3s2)cc([N+](=O)[O-])c1)c1ccccc1F	T cruzi repl 65.4
COc1cc(OC)cc(C(=O)/C=C2\Sc3ccccc3N2C)c1	none
C[C@@H](NC(=O)C[C@@H]1CC[C@@H](NS(=O)(=O)c2cccc(F)c2)[C@H](CO)O1)c1ccccc1	none (no result: AI-2 QS mod, HIF act, T cruzi repl)
CSc1nc(NCC(C)O)c2c3c(sc2n1)CN(C)CC3 (centres undefined)	none
CCOc1cc(-c2nc(-c3ccccc3)c(-c3cc([N+](=O)[O-])ccc3C)[nH]2)ccc1O	T cruzi repl 57
COCC(=O)N1[C@H](C#N)[C@H](c2ccc(C3=CCCCC3)cc2)[C@H]1CO	none (no result: AI-2 QS mod, HIF act, T cruzi repl)
COc1ccccc1-c1cnc2c(c1)C(=O)N([C@@H](C)CO)C[C@@H](C)[C@H](CN(C)Cc1ccc(F)cc1)O2	none (no result: AI-2 QS mod, HIF act, T cruzi repl)
Cc1cccc(Nc2nc(-c3ccncc3)cs2)c1	T cruzi repl 61
C[C@H]1CN([C@@H](C)CO)C(=O)c2cc(NC(=O)Cn3cnnn3)ccc2O[C@H]1CN(C)CC1CCCCC1	none (no result: AI-2 QS mod, HIF act, T cruzi repl)
CCOC(=O)CN(C(=O)COc1nc(-c2ccccc2)cc(C)c1C#N)c1ccccc1	none
COc1ccc(S(=O)(=O)N[C@@H]2C=C[C@H](CC(=O)O)O[C@H]2CO)cc1	none (no result: AI-2 QS mod, HIF act, T cruzi repl)
Cn1cnc(S(=O)(=O)N2C[C@H](O)COC[C@H]3O[C@@H](CC(=O)NC4CCC4)CC[C@@H]32)c1	none (no result: AI-2 QS mod, HIF act, T cruzi repl)
O=C(COc1cccc2ccccc12)Nc1ccc(Cl)cc1C(=O)O	HIF act 15
CO[C@@H]1CN(C)C(=O)c2ccc(NC(=O)C3CCOCC3)cc2OC[C@@H](C)NC[C@H]1C	none (no result: AI-2 QS mod, HIF act, T cruzi repl)
CC(C)(C)c1cc(C(c2cccnc2)N2CCN(CCO)CC2)cc(C(C)(C)C)c1O (centres undefined)	T cruzi repl 60.6
COc1cc([N+](=O)[O-])cc(/C=N/NC(=O)c2cc(-c3ccccc3)nc3ccccc23)c1O	none
COc1ccc(C2=NS(=O)(=O)N(C)C(C(=O)NC3CCCC3)=C2)cc1OC	none
O=C(COc1ccccc1C(=O)NCc1ccncc1)Nc1ccc(Br)cc1	T cruzi repl 57
Cc1ccc(C)c(N2CCN(CC(=O)Nc3ccc([N+](=O)[O-])cc3C(=O)Nc3ccccc3F)CC2)c1	T cruzi repl 71
O=C(NCc1ccc2c(c1)OCO2)c1ccc(N2CCCCCC2)c([N+](=O)[O-])c1	T cruzi repl 59
O=C(CCS(=O)(=O)c1ccccc1)N(CCCN1CCOCC1)c1nc2c(F)cccc2s1	T cruzi repl 55 (no result: ARNT TACC3 PPI)
CCN1CCCC1CNC(=O)c1ccc(Sc2ccc(F)cc2)c([N+](=O)[O-])c1 (centres undefined)	T cruzi repl 62
C[C@@H]1CN([C@@H](C)CO)C(=O)Cc2cc(NC(=O)Nc3ccc(C(F)(F)F)cc3)ccc2O[C@H]1CN(C)C	none (no result: AI-2 QS mod, HIF act, T cruzi repl)
CO[C@@H]1CN(C)C(=O)c2ccc(NC(=O)Nc3cc(F)ccc3F)cc2OC[C@H](C)NC[C@H]1C	none (no result: AI-2 QS mod, HIF act, T cruzi repl)
O=C(OCC(=O)N1CCCC1=O)c1ccc(Cl)cc1[N+](=O)[O-]	AI-2 QS mod -81
Cc1ccccc1C(=O)Nc1cccc(C(=O)N/N=C/c2ccccn2)c1	ARNT TACC3 PPI 46
O=C(NC1CCCCC1)c1ccc(S(=O)(=O)NCc2ccco2)cc1	none
CCCNC(=O)N(C)C[C@@H]1Oc2cc(C#CC(C)(C)O)ccc2S(=O)(=O)N([C@@H](C)CO)C[C@H]1C	none (no result: AI-2 QS mod, HIF act, T cruzi repl)
O=C(CSc1nc2ccccc2s1)N1N=C(c2cccs2)CC1c1ccc(F)cc1 (centres undefined)	T cruzi repl 56
Nc1nc(Cl)cc(N2CCC(c3cc(-c4ccc(Cl)cc4)n[nH]3)CC2)n1	T cruzi repl 58

Screening data: PubChem BioAssay, Broad Institute
